{"source": "paper PMC6032914", "about": "(Clinical Pharmacology in Drug Development, 2018)", "key": {"[1]": {"assay": "Gefitinib pharmacokinetics", "format": "in vivo", "conditions": "human, plasma, oral, Tmax (h), mean (SD), gefitinib 250 mg daily with ficlatuzumab 20 mg/kg"}, "serum HGF": {"tested_on": "serum HGF", "assay": "Serum HGF pharmacodynamic marker", "format": "in vivo, human", "conditions": "total serum HGF after ficlatuzumab administration", "outline": "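Peripheral blood for serum total HGF was drawn before treatment and 3 h postinfusion on day 1, predose on days 2, 3, 8 and 22–28, predose and 2 h postinfusion on day 15 of cycle 1, and predose on cycle 3 day 1.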"}, "[2]": {"conditions": "cited from earlier work"}, "Safety and tolerability": {"assay": "Safety and tolerability", "format": "in vivo, human", "conditions": "every 2 weeks, plus gefitinib 250 mg/day"}, "NSCLC xenografts": {"tested_on": "NSCLC xenografts", "conditions": "cited from earlier work"}, "[3]": {"tested_on": "phospho‐c‐Met and phospho‐Akt", "conditions": "NSCLC tumor lysates, alone or in combination; cited from earlier work"}, "HGF": {"target": "HGF", "conditions": "affinity of ficlatuzumab to HGF; cited from earlier work"}, "[4]": {"assay": "Ficlatuzumab serum pharmacokinetics", "format": "in vivo, human"}, "[5]": {"assay": "Ficlatuzumab antidrug antibody", "format": "in vivo, human"}, "[6]": {"tested_on": "c‐Met‐positive advanced NSCLC", "conditions": "in combination with erlotinib; cited from earlier work"}, "[7]": {"conditions": "15 patients receiving monotherapy 20 mg/kg"}, "[8]": {"conditions": "ficlatuzumab 10 mg/kg, Cycle 1, day 1, n = 3"}, "[9]": {"conditions": "ficlatuzumab 20 mg/kg, Cycle 1, day 1, n = 12"}, "[10]": {"conditions": "ficlatuzumab 20 mg/kg, Cycle 4, day 1, n = 6"}}, "note": "Where two headings read alike, the source gives them in different places.", "data": [{"compound": "COc1cc2ncnc(Nc3ccc(F)c(Cl)c3)c2cc1OCCCN1CCOCC1", "note": "[Gefitinib, gefitinib]", "values": [{"measurement": "Tmax", "setting": "[1]; Cycle 1, day 1, n = 12", "result": 5.4, "unit": "h"}, {"measurement": "Tmax", "setting": "[1]; Cycle 4, day 1, n = 6", "result": 9.9, "unit": "h"}]}, {"compound": "Ficlatuzumab: humanized IgG1κ inhibitory monoclonal antibody that binds to HGF and prevents the ligand from activating the c‐Met receptor", "values": [{"measurement": "highest HGF level observed", "setting": "serum HGF", "result": "≈ 14 ng/mL"}, {"measurement": "TEAE fatigue", "setting": "[2]; [7]", "result": 5, "unit": "patients"}, {"measurement": "TEAE hypokalemia", "setting": "[2]; [7]", "result": 4, "unit": "patients"}, {"measurement": "TEAE nausea", "setting": "[2]; [7]", "result": 4, "unit": "patients"}, {"measurement": "TEAE peripheral edema", "setting": "[2]; [7]", "result": 8, "unit": "patients"}, {"measurement": "TEAE vomiting", "setting": "[2]; [7]", "result": 5, "unit": "patients"}, {"measurement": "tolerability of the highest administered dose", "setting": "[2]; ficlatuzumab 20 mg/kg", "result": "well tolerated without any dose‐limiting toxicities"}, {"measurement": "grade 3/4 TEAE hypokalemia", "setting": "[2]; ficlatuzumab monotherapy", "result": 4, "unit": "patients"}, {"measurement": "recommended phase 2 dose (RP2D) of ficlatuzumab", "setting": "[2]; intravenous every 2 weeks, with oral erlotinib 150 mg/day", "result": 20, "unit": "mg/kg"}, {"measurement": "recommended phase 2 dose (RP2D) of ficlatuzumab", "setting": "Safety and tolerability", "result": 20, "unit": "mg/kg"}, {"measurement": "tumor growth", "setting": "NSCLC xenografts", "result": "inhibits tumor growth"}, {"measurement": "phospho‐c‐Met and phospho‐Akt levels", "setting": "[3]", "result": "decreased"}, {"measurement": "Kd", "setting": "HGF", "result": 3, "unit": "pM"}, {"measurement": "mean trough level of ficlatuzumab", "setting": "[4]; beginning of cycle 4, 20 mg/kg cohort, n = 8", "result": 413.1, "unit": "µg/mL"}, {"measurement": "Ficlatuzumab drug exposure (Cmax and AUC0–last) versus dose", "setting": "[4]; cycle 1, 10 and 20 mg/kg", "result": "approximately proportional to dose"}, {"measurement": "AUC0–last (mg·h/mL), mean (SD)", "setting": "[4]; [8]", "result": "39.2 (4.5) mg·h/mL"}, {"measurement": "Cmax (μg/mL), mean (SD)", "setting": "[4]; [8]", "result": "229 (8.9) μg/mL"}, {"measurement": "t1/2 (Days), mean (SD)", "setting": "[4]; [8]", "result": "15.2 (4.7) Days"}, {"measurement": "AUC0–last (mg·h/mL), mean (SD)", "setting": "[4]; [9]", "result": "81.3 (16.5) mg·h/mL"}, {"measurement": "Cmax (μg/mL), mean (SD)", "setting": "[4]; [9]", "result": "544 (141) μg/mL"}, {"measurement": "t1/2 (Days), mean (SD)", "setting": "[4]; [9]", "result": "11.3 (3.2) Days"}, {"measurement": "AUC0–last (mg·h/mL), mean (SD)", "setting": "[4]; [10]", "result": "212 (47.3) mg·h/mL"}, {"measurement": "Cmax (μg/mL), mean (SD)", "setting": "[4]; [10]", "result": "1070 (220) μg/mL"}, {"measurement": "mean half‐life", "setting": "[4]; first dose in cycle 1, dose not stated", "result": "approximately 15 days"}, {"measurement": "ADA result of postficlatuzumab samples", "setting": "[5]; 41 samples from 14 patients", "result": "negative"}, {"measurement": "immunogenicity", "setting": "[5]; any patients during the observation period", "result": "not immunogenic"}]}, {"compound": "onartuzumab: c‐Met‐targeted monovalent monoclonal antibody, tested in combination with erlotinib", "values": [{"measurement": "outcome of the phase 3 study", "setting": "[6]", "result": "lack of efficacy"}]}]}
